Our source for the inhibition and IC50 values is ChEMBL document CHEMBL4130466, “Angeloylated Germacranolides from Daucus virgatus and Their Plasmodium Transmission Blocking Activity” (J Nat Prod, 2017).

The test system of experiment [1] is Plasmodium berghei. Nature of the experiment: Antiplasmodial activity against Plasmodium berghei CTRPp expressing GFP assessed as inhibition of early sporogonic stages development at 50 ug/ml after 24 hrs by fluorescence microscopy.
The next experiment has as its system HaCaT. Nature of the experiment: Cytotoxicity against human HaCaT cells. It is filed as cell-based.
Experiment [2] has as its system Plasmodium berghei. Briefly: Antiplasmodial activity against Plasmodium berghei CTRPp expressing GFP assessed as inhibition of early sporogonic stages development after 24 hrs by fluorescence microscopy.
Experiment [3] deals with Plasmodium berghei. Nature of the experiment: Antiplasmodial activity against Plasmodium berghei CTRPp expressing GFP assessed as decrease in capacity of zygote to undergo ookinete maturation after 24 hrs by Zeiss fluorescence microscopy. It is filed as functional, organism-based. In outline: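 Mice were primed with phenylhydrazine 120 mg/kg ip and infected ip with 10^7 P. berghei CTRPp.GFP RBCs. Day-4 blood with >3 exflagellation centres/1000 RBCs went into pH 7.4 RPMI 1640 (100 μM xanthurenic acid, 20% FBS) with compound over a dose range. Incubation was 19 °C, 24 h. GFP zygotes and ookinetes were counted by fluorescence microscopy, with inhibition calculated against 0.1% DMSO. Wells were in triplicate, and experiments were run at least twice.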

The subject of another experiment is A-375. Briefly: Cytotoxicity against human A375 cells. It is filed as cell-based.

Take `C/C=C(/C)C(=O)O[C@]1(C)C(=O)O[C@H]2C[C@]3(C)O[C@H]3CC/C(C)=C/[C@H](OC(=O)[C@@]3(C)O[C@H]3C)[C@@H]21`: the inhibition at 50 µg/mL in the experiment with Plasmodium berghei [1] lay within 22 to 35%.
As for `C/C=C(/C)C(=O)O[C@@H]1[C@H]2[C@H](C/C(C)=C/CC[C@]3(C)O[C@@H]13)OC(=O)[C@@]2(C)O`, the inhibition at 50 µg/mL in the experiment on Plasmodium berghei [1] was in the range of 22 to 35%.
On the same count and under the same terms, then `C=C1C[C@H](OC(=O)/C(C)=C\C)[C@H]2[C@H](/C=C(\C)CC[C@@H]1O)OC(=O)[C@@]2(C)O`, with 22 to 35%.
Consider `C/C=C(/C)C(=O)O[C@]1(C)C(=O)O[C@H]2C/C(C)=C/CC/C(C)=C/[C@H](OC(=O)[C@@]3(C)O[C@H]3C)[C@@H]21`, for which the concentration for half-maximal inhibition (IC50) in the experiment with HaCaT was more than 100 µM; in the experiment with Plasmodium berghei [2], 82.3 µM; in the experiment with Plasmodium berghei [3], 48.4 µM; in the experiment on A-375, more than 100 µM. Also, the inhibition at 50 µg/mL in the experiment with Plasmodium berghei [1] worked out at 92%.
`C/C=C(/C)C(=O)O[C@]1(C)C(=O)O[C@H]2C/C(C)=C/CC[C@]3(C)O[C@H]3[C@H](OC(=O)[C@@]3(C)O[C@H]3C)[C@@H]21`: the inhibition at 50 µg/mL in the experiment on Plasmodium berghei [1] fell in the range of 22 to 35%.
Same read-out and setting: then `C/C=C(/C)C(=O)O[C@H]1/C=C(\C)CC[C@@H]2O[C@@]2(C)C[C@@H]2OC(=O)[C@@](C)(O)[C@@H]12`, with 22 to 35%.
The same measure, in the same setting: then `C=C1C[C@@H]2OC(=O)[C@@](C)(O)[C@H]2[C@@H](OC(=O)/C(C)=C\C)[C@@H]2O[C@@]2(C)CC[C@H]1OO`, with 22 to 35%.
As for `C=C[C@@]12COC(=O)C(=C)[C@@H]1[C@@H](O)[C@H](C(=C)C(=O)OC)[C@@H](OC(=O)C(=C)CO)C2` [VERNODALOL], in the experiment on Plasmodium berghei [2], the IC50 was determined as 19 µM.

Broadly, the inhibition is the change of the read-out against control, counted positive when it falls. The term IC50 denotes the concentration needed to halve the response being measured.
